Here are results for ten compounds from ChEMBL document CHEMBL1124387, “Cardiotonic agents. 9. Synthesis and biological evaluation of a series of (E)-4,5-dihydro-6-[2-[4-(1H-imidazol-1-yl)phenyl]ethenyl]-3 (2H)-pyridazinones: a novel class of compounds with positive inotropic, antithrombotic, and vasodilatory activities for the treatment of congestive heart failure” (J Med Chem, 1989).

The species named for one data set is Homo sapiens. The data set can be described thus: In vitro inhibition of collagen stimulated platelet aggregation in human thrombocyte enriched plasma. Format: functional.
Conditions: not given
In short, it runs like this:
(§1)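 Human platelet-rich plasma from aspirin/NSAID-free donors, adjusted to 250 000 platelets/μL with platelet-poor plasma. Drug in DMSO/saline (1% DMSO final) was added before ADP or collagen, with doses set by titration. Read-out was aggregation extent (ADP, curve height) or rate (collagen, major slope) as % of saline control.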
In general, IC50 refers to the concentration that gives 50% inhibition. A high value points to weaker potency in that assay. With `O=C1CCC(/C=C/c2ccc(-n3cnc4c3CCCC4)cc2)=NN1`, the half-inhibitory concentration (IC50) was 450 nM. In other words, the sub-micromolar range.
Same read-out and setting: the value for `O=C1CCC(/C=C/c2ccc(-n3ccnc3)cc2)=NN1` was 200 nM; that for `CC1CC(=O)NN=C1c1ccc(-n2cnc3c2CCCC3)cc1` (centres undefined) [TETRAHYDROBENXIMIDAZOLE] was 15 nM.

Tested on in the next data set: not listed separately
Put plainly: Partition coefficient (logP). Format: physicochemical. To be noted: octanol/water.
A word on the logP: it is a log measure of how a compound divides between an organic and an aqueous phase. Consider `O=C1CCC(/C=C/c2ccc(-n3cnc4c3CCCC4)cc2)=NN1`, for which the logP is 2.47.
On the same count and under the same terms, with `O=C1CCC(/C=C/c2ccc(-n3ccnc3)cc2)=NN1` the figure was 1.21.
On the same count and under the same terms, the value for `CC(=O)Nc1ccc(/C=C/C2=NNC(=O)CC2C)cc1` (centres undefined) was 1.27.
In the case of `CC1CC(=O)NN=C1c1ccc(-n2cnc3c2CCCC3)cc1` (centres undefined) [TETRAHYDROBENXIMIDAZOLE], the logP turned out to be 2.52.

Biological target in another data set: not listed separately
Put plainly: Inhibition of phosphodiesterase 3 from guinea pig cardiac tissue at 1E-7-1E-4M or 1.0E-6 to 1E-3 M.
Conditions: not given
Further details: species or system Cavia porcellus. An outline of the steps: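 Fraction III cAMP-PDE from guinea pig heart or human platelets. Substrate [3H]cyclic AMP 1.0 μM at 30°C, with hydrolysis held to ≤10-20% and kept linear over 30 min. Compounds in DMSO, 2.5% final.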
`O=C1CCC(/C=C/c2ccc(-n3ccnc3)cc2)=NN1` had an IC50 of 1100 nM.
Compound `CC(=O)Nc1ccc(/C=C/C2=NNC(=O)CC2C)cc1` (centres undefined) came in with an IC50 of 2800 nM.
Compound `CC1CC(=O)NN=C1c1ccc(-n2cnc3c2CCCC3)cc1` (centres undefined) [TETRAHYDROBENXIMIDAZOLE] yielded a 50% inhibitory concentration (IC50) of 150 nM. This IC50 is about 19-fold lower than that of the compound before.

The species entered for another data set is Homo sapiens. The data set can be described thus: In vitro inhibition of ADP stimulated platelet aggregation in human whole blood. It is filed as functional.
Conditions: not given
An outline of the steps:
(§2)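 Human whole blood from aspirin/NSAID-free fasted donors, read by impedance aggregometry 5 min after adding ADP or collagen. Aggregation expressed as % of control (2-6 replicates), plotted against log drug concentration; IC50 obtained by extrapolation.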
In turn, `O=C1CCC(/C=C/c2ccc(-n3cnc4c3CCCC4)cc2)=NN1` yielded an IC50 of 1700 nM.
On to `CC1CC(=O)NN=C1c1ccc(-n2cnc3c2CCCC3)cc1` (centres undefined) [TETRAHYDROBENXIMIDAZOLE], for which the concentration for half-maximal inhibition (IC50) is 500 nM.

A further data set concerns the target T1, Phosphodiesterase 3 (Homo sapiens, UniProt Q14432+Q13370). Put plainly: Inhibition of phosphodiesterase 3 from human platelets at 1E-7-1E-4M or 1.0E-6 to 1E-3 M.
Conditions: not given
With `O=C1CCC(/C=C/c2ccc(-n3ccnc3)cc2)=NN1`, the IC50 turned out to be 400 nM.
The compound `CC1CC(=O)NN=C1c1ccc(-n2cnc3c2CCCC3)cc1` (centres undefined) [TETRAHYDROBENXIMIDAZOLE] showed an IC50 of 110 nM. This IC50 is about 3.6-fold lower than that of the compound before.

For a further data set, the species on record is Homo sapiens. The data set can be described thus: In vitro inhibition of collagen stimulated platelet aggregation in human whole blood. It is filed as functional.
Conditions: not given
In short, it runs like this:
as §2
`O=C1CCC(/C=C/c2ccc(-n3cnc4c3CCCC4)cc2)=NN1` displayed an IC50 of 1000 nM.
Turning to `CC1CC(=O)NN=C1c1ccc(-n2cnc3c2CCCC3)cc1` (centres undefined) [TETRAHYDROBENXIMIDAZOLE], the half-maximal inhibitory concentration (IC50) was found to be 750 nM.

The species named for the next data set is Canis familiaris. The data set can be described thus: 50% increase in myocardial contractility (dP/dT max) in dogs.
Conditions: not given
It is filed as functional, Canis lupus familiaris, Myocardium. In short, it runs like this: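 Acutely instrumented anesthetized dogs (n = 6), 30-min control period. Compound in 0.9% saline, or dilute HCl diluted with saline, at 0.1 mL/kg iv over 1 min. At least four ascending half-log doses, 10 min apart, one compound per animal. Recorded: LV dP/dtmax, heart rate, aortic pressure and forelimb resistance. Values are maximum response from control average ± SEM.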
In turn, `CC1CC(=O)NN=C1/C=C/c1ccc(-n2cnc3ccccc32)cc1` (centres undefined) came in with a Dose of 0.09 mg/kg.
In turn, `CC1CC(=O)N(C)N=C1/C=C/c1ccc(-n2ccnc2)cc1` (centres undefined) gave a Dose of 1 mg/kg.
Compound `Cc1cc(O)nnc1/C=C/c1ccc(-n2ccnc2)cc1` showed a Dose of 0.2 mg/kg.
In the case of `CCC(=O)Nc1ccc(/C=C/C2=NNC(=O)CC2C)cc1` (centres undefined), the Dose turned out to be 0.2 mg/kg.
Regarding `O=C1CCC(CCc2ccc(-n3ccnc3)cc2)=NN1`, the Dose was determined as 1 mg/kg.
Still for that read-out and setting: the value for `O=C1CCC(/C=C/c2ccc(-n3cnc4c3CCCC4)cc2)=NN1` was 0.1 mg/kg.
Same read-out and setting: with `O=C1CCC(/C=C/c2ccc(-n3ccnc3)cc2)=NN1` the figure was 0.02 mg/kg.
`CC(=O)Nc1ccc(/C=C/C2=NNC(=O)CC2C)cc1` (centres undefined) returned a Dose of 0.02 mg/kg.
Compound `CC1CC(=O)NN=C1/C=C/c1ccc(N)cc1` (centres undefined) came in with a Dose of 1 mg/kg.

The target in another data set is T1, Phosphodiesterase 3. The data set can be described thus: Inhibition of Phosphodiesterase 3 from human platelets at 1E-7-1E-4M or 1.0E-6 to 1E-3 M.
Conditions: not given
In short, it runs like this: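 Fraction III cAMP-PDE from guinea pig heart or human platelets. Substrate [3H]cyclic AMP 1.0 μM at 30°C, with hydrolysis held to ≤10-20% and kept linear over 30 min.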
With `CC(=O)Nc1ccc(/C=C/C2=NNC(=O)CC2C)cc1` (centres undefined), the IC50 stood at 870 nM.

The species named for another data set is Homo sapiens. Put plainly: In vitro inhibition of ADP stimulated platelet aggregation in human thrombocyte enriched plasma. Format: functional.
Conditions: not given
In short, it runs like this: as §1
Take `O=C1CCC(/C=C/c2ccc(-n3cnc4c3CCCC4)cc2)=NN1`: inhibition was half-maximal at 5000 nM (IC50).
On to `O=C1CCC(/C=C/c2ccc(-n3ccnc3)cc2)=NN1`, for which the IC50 was 6000 nM.
Same read-out and setting: with `CC1CC(=O)NN=C1c1ccc(-n2cnc3c2CCCC3)cc1` (centres undefined) [TETRAHYDROBENXIMIDAZOLE] the figure was 4000 nM.
